Each block holds one compound with its values, some of them ahead of it. Activity calls are given as the source filed them. No cut-off for these calls is given here.
Columns and labels:
[1] = molecular target: T1, Polyunsaturated fatty acid lipoxygenase ALOX15 (Homo sapiens) (UniProt P16050); assay: Inhibition of human 15-LOX1 assessed as conversion of linoleic acid to 13(S)-HpODE at 50 uM after 10 mins by UV analysis
T1 sequence (whole entry): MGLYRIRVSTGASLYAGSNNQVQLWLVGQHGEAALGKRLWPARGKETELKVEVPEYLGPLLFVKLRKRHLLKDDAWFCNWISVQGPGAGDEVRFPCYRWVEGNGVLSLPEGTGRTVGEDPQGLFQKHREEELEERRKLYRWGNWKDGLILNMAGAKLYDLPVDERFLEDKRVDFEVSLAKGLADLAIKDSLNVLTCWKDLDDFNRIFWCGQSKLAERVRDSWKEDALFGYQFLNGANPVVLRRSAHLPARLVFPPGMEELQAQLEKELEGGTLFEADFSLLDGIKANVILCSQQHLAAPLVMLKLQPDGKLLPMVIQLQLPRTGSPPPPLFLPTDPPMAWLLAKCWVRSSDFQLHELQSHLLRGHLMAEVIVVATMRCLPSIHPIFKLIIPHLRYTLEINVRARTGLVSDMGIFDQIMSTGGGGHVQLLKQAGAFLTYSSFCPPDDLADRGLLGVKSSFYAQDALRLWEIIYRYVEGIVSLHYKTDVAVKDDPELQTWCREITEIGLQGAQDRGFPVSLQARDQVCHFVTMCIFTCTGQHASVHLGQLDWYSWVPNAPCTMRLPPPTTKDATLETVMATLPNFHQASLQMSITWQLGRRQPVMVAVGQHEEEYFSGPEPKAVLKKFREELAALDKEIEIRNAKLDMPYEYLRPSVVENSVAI
How it was run: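 Single-concentration screen at 50 μM: h-15-LOX-1 (1:640 final) in 25 mM HEPES pH 7.5 is preincubated with inhibitor for 10 min at rt. 25 µM linoleic acid final is added, and product formation is followed as the linear A234 increase. Activity is normalised to no-inhibitor (100%) and no-enzyme (0%) controls, in triplicate.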

RAW264.7 [2] = assay: Antiinflammatory activity in mouse RAW264.7 cells assessed as effect on LPS/INFgamma-induced IL-12 gene expression at 1 to 100 nM treated 20 hrs before LPS/INFgamma stimulation measured after 4 hrs by RT-qPCR analysis; type: functional, cell-based
How it was run: (§1)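 RAW 264.7 cells (passage 7-16, DMEM with 10% FBS) are seeded at 20,000 cells/cm2 the day before. They receive 1-500 nM inhibitor final plus 10 μM linoleic acid for 20 h, with 10 ng/ml LPS and IFNγ for the last 4 h. Cytokine mRNA is measured by RT-qPCR on 10 ng cDNA, PCR in duplicate or triplicate, as fold change versus the LPS/IFNγ/linoleic acid control. Mean ± SEM, 4-6 experiments.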

Lung [3] = assay: Cytotoxicity against C57BL/6 mouse precision-cut lung slices assessed as viability at 500 nM by LDH release assay; type: tissue-based; settings: 0.5 µM
How it was run: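 Mouse lung slices are exposed to 1, 10, 100 or 500 nM inhibitor with 10 μM linoleic acid for 20 h. […] Mean ± SD of 3 independent experiments.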

RAW264.7 [4] = assay: Antiinflammatory activity in mouse RAW264.7 cells assessed as effect on LPS/INFgamma-induced IL-6 gene expression at 1 to 100 nM treated 20 hrs before LPS/INFgamma stimulation measured after 4 hrs by RT-qPCR analysis; type: functional, cell-based; how it was run: as §1
RAW264.7 [5] = assay: Cytotoxicity against mouse RAW264.7 cells assessed as cell viability at 12.5 uM by MTS assay; type: cell-based; settings: raw264.7, 12.5 µM
How it was run: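 RAW 264.7 macrophages are incubated with inhibitor at 0.05-100 μM, and viability is read by MTS assay. Treated wells are compared statistically with non-treated control cells.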

RAW264.7 [6] = assay: Antiinflammatory activity in mouse RAW264.7 cells assessed as effect on LPS/INFgamma-induced IL-1beta gene expression at 1 to 100 nM treated 20 hrs before LPS/INFgamma stimulation measured after 4 hrs by RT-qPCR analysis; type: functional, cell-based; how it was run: as §1
Lung [7] = assay: Antiinflammatory activity in C57BL/6 mouse precision-cut lung slices assessed as reduction of LPS/INFgamma-induced IL-6 gene expression at 1 to 100 nM treated 20 hrs before LPS/INFgamma stimulation measured after 4 hrs by RT-qPCR analysis relative to control; type: functional, tissue-based
How it was run: (§2)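 Male C57bl/6 mouse lungs are agarose-filled, then cut into 250 μm slices, 3 per well, in supplemented DMEM at 37 °C and 5% CO2. Inhibitor is given at 1-500 nM final with 10 μM linoleic acid for 20 h, and LPS/IFNγ is added for the last 4 h. IL-1β, IL-6, IL-10, IL-12 and GAPDH mRNA are measured by RT-qPCR as fold change versus the LPS/IFNγ/linoleic acid control. Mean ± SEM, 4-6 independent experiments.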

Lung [8] = assay: Antiinflammatory activity in C57BL/6 mouse precision-cut lung slices assessed as reduction of LPS/INFgamma-induced IL-12 gene expression at 1 to 100 nM treated 20 hrs before LPS/INFgamma stimulation measured after 4 hrs by RT-qPCR analysis relative to control; type: functional, tissue-based; how it was run: as §2
Lung [9] = assay: Antiinflammatory activity in C57BL/6 mouse precision-cut lung slices assessed as reduction of LPS/INFgamma-induced IL-1beta gene expression at 1 to 100 nM treated 20 hrs before LPS/INFgamma stimulation measured after 4 hrs by RT-qPCR analysis relative to control; type: functional, tissue-based; how it was run: as §2
Lung [10] = assay: Antiinflammatory activity in C57BL/6 mouse precision-cut lung slices assessed as increase of LPS/INFgamma-induced IL-10 gene expression at 1 to 100 nM treated 20 hrs before LPS/INFgamma stimulation measured after 4 hrs by RT-qPCR analysis relative to control; type: functional, tissue-based; how it was run: as §2

SMILES: CCOC(=O)c1[nH]c2cc(Cl)ccc2c1C(=O)C[C@@H](C)CCCC(C)C
- Activity (RAW264.7 [2]): inactive
- Activity (Lung [3]): Non-toxic
- Activity (RAW264.7 [4]): inactive
- Activity (RAW264.7 [5]): Non-toxic
- Activity (RAW264.7 [6]): inactive
- Activity (Lung [7]): Active
- Activity (Lung [8]): inactive
- Activity (Lung [9]): Active
- Activity (Lung [10]): Active

SMILES: CCOC(=O)c1c(C=O)c2ccc(Cl)cc2n1C
- inhibition [1]: inactive

SMILES: CC(C)(C)OC(=O)n1cc(C=O)c2ccccc21
- inhibition [1]: inactive

SMILES: CC(C)(C)OC(=O)c1cc2ccc(Cl)cc2[nH]1
- inhibition [1]: inactive

SMILES: O=Cc1c[nH]c2ccccc12
- inhibition [1]: inactive

Results, then the compound that gave them:

- inhibition [1]: inactive
SMILES: O=Cc1c(Cl)[nH]c2cc(Cl)ccc12

- inhibition [1]: inactive
SMILES: O=Cc1c(C(=O)O)[nH]c2cc(Cl)ccc12

- inhibition [1]: inactive
SMILES: O=Cc1c[nH]c2cc(Cl)ccc12

— ChEMBL document CHEMBL3621081, “Rational Development of a Potent 15-Lipoxygenase-1 Inhibitor with in Vitro and ex Vivo Anti-inflammatory Properties” (J Med Chem, 2015)
